The results in this text go back to ChEMBL document CHEMBL4270489, “Synthesis and in vitro and in vivo antitumour activity study of 11-hydroxyl esterified bergenin/cinnamic acid hybrids” (Eur J Med Chem, 2017).

As a reminder, the IC50 is the concentration at which inhibition is half-maximal.

Where only a bound is given, the exact number is not on record here.

The subject of one series is PC-3. Put plainly: Antiproliferative activity against human PC3 cells incubated for 48 to 72 hrs by MTT assay. Format: functional, cell-based. Put shortly:
(§1)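 MTT assay. Cells were grown in DMEM with 10% heat-inactivated FBS at 37°C under 5% CO₂. They were seeded at 5000/well in 5% FBS DMEM for 24 h, then given compound in DMSO at 0.1, 1, 10 and 100 µmol/L for 72 h (the table footnote says 48 h). MTT was added for 4 h, formazan was dissolved in DMSO and read at 570 nm. IC₅₀ was from ≥3 independent runs; >100 μM was given if 50% inhibition was not reached.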

In the next series the test system is MCF7. Put plainly: Antiproliferative activity against human MCF7 cells incubated for 48 to 72 hrs by MTT assay. It is filed as functional, cell-based. In short, it runs like this:
as §1
A general note: Tetrazolium dyes change colour on reduction, which living cells bring about.

Another series concerns A549. Put plainly: Antiproliferative activity against human A549 cells incubated for 48 to 72 hrs by MTT assay. It is filed as functional, cell-based. In short, it runs like this:
as §1

In series [1] the test system is HepG2. The series is described as follows: Antiproliferative activity against human HepG2 cells incubated for 48 to 72 hrs by MTT assay. Format: functional, cell-based. Put shortly:
as §1

The next series relates to SGC-7901. Put plainly: Antiproliferative activity against human SGC7901 cells incubated for 48 to 72 hrs by MTT assay. Format: functional, cell-based. Put shortly: as §1
The test system of series [2] is HepG2. The series is described as follows: Antitumour activity against human HepG2 cells xenografted in Swiss mouse assessed as inhibition of tumor growth at 20 mg/kg, ip dosed every day for 14 days. The conditions noted are these: 336 h, read-out: TGI. It is filed as functional. Put shortly:
(§2)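 Female Swiss mice (20-22 g) received 3×10⁶ HepG2 cells subcutaneously in the right flank. After 7-21 days they were randomised into groups of 6, including a saline control, and given daily intraperitoneal injections for 14 days. Body weight was recorded daily. Mice were killed on day 14, and tumour wet weight gave the % inhibition. Data are mean ± S.E.M.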
(In general: A xenograft is tissue or cells of one species grown in another, often human tumour cells in immunodeficient mice.)

A further series deals with Mus musculus. Put plainly: Toxicity in Swiss mouse xenografted with human HepG2 cells assessed as reduction in body weight at 20 mg/kg, ip dosed every day for 14 days. It is filed as organism-based. The conditions noted are these: in vivo, 336 h. In short, it runs like this:
as §2

On to `COc1cc(/C=C/C(=O)OC[C@H]2O[C@H]3c4c(cc(O)c(OC)c4O)C(=O)O[C@@H]3[C@@H](O)[C@@H]2O)cc(OC)c1`, for which the IC50 in the series on PC-3 turned out to be 26.3 µM; in the series with MCF7, 6.25 µM; in the series on A549, 12.3 µM; with HepG2 [1] it was 16.8 µM; in the series on SGC-7901 it was 27.8 µM.
In the case of `COc1c(O)cc2c(c1O)[C@@H]1O[C@H](COC(=O)/C=C/c3ccc(Cl)cc3)[C@@H](O)[C@H](O)[C@H]1OC2=O`, the concentration for half-maximal inhibition (IC50) in the series with PC-3 was 86.5 µM; in the series on MCF7, over 100 µM; with A549, over 100 µM; with HepG2 [1], over 100 µM; in the series on SGC-7901, over 100 µM.
On to `O=c1[nH]cc(F)c(=O)[nH]1` [FLUOROURACIL], for which the IC50 was 38.6 µM in the series with PC-3; 7.67 µM in the series on MCF7; 10.7 µM in the series on A549; 17.4 µM in the series with HepG2 [1]; 13.2 µM with SGC-7901. In the series with HepG2 [2], the inhibition in vivo at 20 mg/kg was determined as 52.2%. For the same molecule, the Activity entry with Mus musculus is on record as “Toxic”.
Take `COc1cc(/C=C/C(=O)OC[C@H]2O[C@H]3c4c(cc(O)c(OC)c4O)C(=O)O[C@@H]3[C@@H](O)[C@@H]2O)cc(OC)c1OC`: the IC50 with PC-3 came out at 12.1 µM; with MCF7, 11.7 µM; with A549, 5.46 µM; in the series with HepG2 [1] it was 6.62 µM; in the series on SGC-7901 it was 7.53 µM.
On to `COc1c(O)cc2c(c1O)[C@@H]1O[C@H](COC(=O)/C=C/c3ccccc3)[C@@H](O)[C@H](O)[C@H]1OC2=O`, for which the IC50 with PC-3 was 13.5 µM; in the series on MCF7, over 100 µM; with A549 it was 56.9 µM; with HepG2 [1], 18.5 µM; in the series with SGC-7901, 9.67 µM.
In the same order, the values of `COc1c(O)cc2c(c1O)[C@@H]1O[C@H](COC(=O)/C=C/c3ccc(C)c(C)c3)[C@@H](O)[C@H](O)[C@H]1OC2=O` are over 100 µM, 59.5 µM, over 100 µM, over 100 µM and over 100 µM.
As for `COc1c(O)cc2c(c1O)[C@@H]1O[C@H](COC(=O)/C=C/c3ccc(Cl)c(Cl)c3)[C@@H](O)[C@H](O)[C@H]1OC2=O`, the IC50 is over 100 µM in the series on PC-3; over 100 µM in the series with MCF7; 63.2 µM in the series with A549; over 100 µM in the series with HepG2 [1]; over 100 µM in the series on SGC-7901.
For `COc1c(O)cc2c(c1O)[C@@H]1O[C@H](COC(=O)/C=C/c3ccc(F)cc3)[C@@H](O)[C@H](O)[C@H]1OC2=O`, the IC50 in the series with PC-3 was 22.9 µM; in the series with MCF7 it was 35.8 µM; in the series with A549 it was over 100 µM; in the series with HepG2 [1] it was 17.2 µM; in the series on SGC-7901, over 100 µM.
As to `COc1c(O)cc2c(c1O)[C@@H]1O[C@H](COC(=O)/C=C/c3ccc([N+](=O)[O-])cc3)[C@@H](O)[C@H](O)[C@H]1OC2=O`, the IC50 in the series on PC-3, in the series on MCF7, in the series with A549, in the series on HepG2 [1] and in the series on SGC-7901 was over 100 µM throughout.
For `COc1c(O)cc2c(c1O)[C@@H]1O[C@H](CO)[C@@H](O)[C@H](O)[C@H]1OC2=O` [BERGENIN], the 50% inhibitory concentration (IC50) in the series on PC-3 is over 100 µM; in the series on MCF7, over 100 µM; in the series with A549, 77.3 µM; in the series on HepG2 [1] it was 34.6 µM; in the series with SGC-7901, 23.6 µM.
`COc1c(O)cc2c(c1O)[C@@H]1O[C@H](COC(=O)/C=C/c3cc([N+](=O)[O-])cc([N+](=O)[O-])c3)[C@@H](O)[C@H](O)[C@H]1OC2=O`: the IC50 in the series on PC-3, in the series with MCF7, in the series on A549, in the series on HepG2 [1] and in the series with SGC-7901 was over 100 µM in each case.
For the molecule `COc1c(O)cc2c(c1O)[C@@H]1O[C@H](COC(=O)/C=C/c3cc(F)cc(F)c3)[C@@H](O)[C@H](O)[C@H]1OC2=O`, the IC50 with PC-3 was 46.2 µM; in the series on MCF7, 72.1 µM; in the series with A549 it was 28.4 µM; in the series with HepG2 [1], over 100 µM; in the series on SGC-7901, over 100 µM.
Regarding `COc1ccc(/C=C/C(=O)OC[C@H]2O[C@H]3c4c(cc(O)c(OC)c4O)C(=O)O[C@@H]3[C@@H](O)[C@@H]2O)cc1OC`, the IC50 in the series with PC-3 is over 100 µM; with MCF7 it was over 100 µM; in the series with A549, over 100 µM; with HepG2 [1], 86.1 µM; in the series on SGC-7901 it was 58.9 µM.
Regarding `COc1ccc(/C=C/C(=O)OC[C@H]2O[C@H]3c4c(cc(O)c(OC)c4O)C(=O)O[C@@H]3[C@@H](O)[C@@H]2O)cc1`, the IC50 is over 100 µM in the series with PC-3; 18.7 µM in the series with MCF7; 26.4 µM with A549; 29.7 µM in the series on HepG2 [1]; 15.9 µM in the series with SGC-7901.
As for `COc1c(O)cc2c(c1O)[C@@H]1O[C@H](COC(=O)/C=C/c3ccc(C)cc3)[C@@H](O)[C@H](O)[C@H]1OC2=O`, the IC50 is 30.2 µM in the series with PC-3; 20.2 µM in the series with MCF7; 10.3 µM in the series with A549; over 100 µM in the series on HepG2 [1]; 11.4 µM in the series on SGC-7901.
